Experimental data taken from publication PMC2929396 (Chemistry & biology, 2010).
pEC50, pIC50: −log10 of the molar value. Read-outs that look alike come from different tables or passages of the source.

Tests used:
HFF cells = experiment: Cell toxicity, CellTiter-Glo; assay type: cell-based, human; conditions: ATP production after 24 h treatment of HFF cells with 0.01–100 µM compound
Summary of the method: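 HFF cells were incubated 24 h with inhibitor (0.01–100 µM) or DMSO. Viability was read as ATP by CellTiter-Glo. EC50Tox was obtained by fitting the data to a dose response curve.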

P. falciparum [1] = experiment: P. falciparum replication assay; assay type: cell-based, Plasmodium falciparum; conditions: read-out: EC50Pot; standard 75 h replication assay, ring stage D10 parasites
Summary of the method: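 D10 parasites were synchronized by 70% Percoll schizont harvest, a 1 h invasion window and sorbitol. Ring-stage cultures (~2% parasitemia, 0.5% hematocrit) were treated with compound for ~75 h, until DMSO controls reached schizonts. Infected versus uninfected RBCs were counted by FACS. EC50Pot was fitted to a dose response curve.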

[2] = Compound toxicity and pharmacokinetics in mice; assay type: in vivo; conditions: Figure S2
[3] = tested on: NK65 P. berghei parasites; experiment: P. berghei mouse model of malaria, parasitemia; assay type: in vivo, Balb/c mice; conditions: Figure S2
P. falciparum [4] = experiment: Replication assay after 1h treatment and washout; assay type: cell-based, Plasmodium falciparum; conditions: 1h treatment at different life cycle stages
Summary of the method: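 Tightly synchronized parasites were exposed 1 h to inhibitor or DMSO at 1, 10, 18, 30, 38 or 46 h post-invasion. They were then washed 3× and cultured until progeny in DMSO controls reached schizonts (~80 h p.i.). Parasitemia was read by FACS from 3 independent measurements, reported as standard error.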

FPs (FP2/3) = experiment: Competition assay with activity-based probe 125I-DCG04, falcipain labeling; assay type: biochemical, Plasmodium falciparum; conditions: parasite lysates
Summary of the method: (§1)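 Trophozoite or merozoite lysates, or intact schizonts, were used in acetate buffer (50 mM sodium acetate, 5 mM MgCl2, 5 mM DTT, pH 5.5). Lysates were preincubated 30 min with 10 µM inhibitor, then labeled 1 h. FY01 labeled DPAPs (fluorescent SDS-PAGE scan) and 125I-DCG04 labeled falcipains (autoradiography). Loss of band signal indicated inhibition, and IC50s came from quantified gel bands.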

DPAP1 [5] = target: T1, DPAP1 (Plasmodium falciparum, UniProt Q8IIJ9); assay type: biochemical
T1 sequence (Q8IIJ9 370-599 limits assumed): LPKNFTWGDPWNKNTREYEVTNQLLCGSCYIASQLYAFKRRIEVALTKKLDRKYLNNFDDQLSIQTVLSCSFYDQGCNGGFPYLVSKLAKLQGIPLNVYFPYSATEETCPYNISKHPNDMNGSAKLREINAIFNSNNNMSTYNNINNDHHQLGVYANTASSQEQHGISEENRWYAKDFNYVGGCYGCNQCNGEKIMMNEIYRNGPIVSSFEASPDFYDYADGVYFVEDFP
T1 sequence (Q8IIJ9 28-209 limits assumed): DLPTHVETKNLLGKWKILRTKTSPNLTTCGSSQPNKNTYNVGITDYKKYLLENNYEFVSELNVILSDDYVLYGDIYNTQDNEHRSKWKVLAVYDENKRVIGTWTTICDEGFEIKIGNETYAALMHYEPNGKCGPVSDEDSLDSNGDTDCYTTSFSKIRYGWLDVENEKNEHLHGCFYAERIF
T1 sequence (Q8IIJ9 600-700 limits assumed): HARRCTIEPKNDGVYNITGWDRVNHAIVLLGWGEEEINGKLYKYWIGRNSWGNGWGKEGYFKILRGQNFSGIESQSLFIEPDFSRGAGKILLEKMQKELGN
Summary of the method: as §1

[6] = Stability after overnight incubation in mouse serum; assay type: in vitro ADME; conditions: 37 °C
Summary of the method: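 Inhibitor was incubated overnight at 37 °C in mouse serum. Remaining potency was tested as the ability to block FY01 labeling of DPAP1 in parasite lysates, run before and after serum exposure.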

P. falciparum [7] = experiment: Phenotypic effects in Geimsa-stained thin blood smears; assay type: cell-based, Plasmodium falciparum; conditions: schizonts treated 24 h
Summary of the method: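 Synchronous schizont-stage cultures were exposed to inhibitor for 24 h across increasing concentrations. Morphology was assessed on Giemsa-stained thin blood smears.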

DPAP3 = experiment: Competition assay with activity-based probe FY01, DPAP3 labeling; assay type: biochemical, Plasmodium falciparum; conditions: parasite lysates
Summary of the method: as §1

DPAP1 [8] = target: T1, DPAP1; experiment: DPAP1 specific fluorogenic assay; assay type: biochemical
Summary of the method: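 DPAP1 activity was assayed at 25 °C in pH 5.5 acetate buffer with 1% parasite lysate and 10 µM (Pro-Arg)2-Rho. Turnover was read for 5 min (ex 492/em 523 nm). Lysates were pretreated with inhibitor for set times (0.1–2 h). IC50 came from dose response fits. For ki, v/v0 relative to DMSO was fitted to a simple irreversible inhibitor model.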

[9] = ref personal communication, David Percival, Merck; cited from earlier work

CCCCC(C(=O)COc1c(F)c(F)cc(F)c1F)n1cc(C2(N)CCNCC2)nn1 (stereo not shown) [ML4162]
EC50Tox (HFF cells): 68000 (4000) nM
pEC50 (P. falciparum [1]): 6.66

CCCCC(C(=O)COc1c(F)c(F)cc(F)c1F)n1cc(C2(N)CCN(C(N)=O)CC2)nn1 (stereo not shown) [ML4154]
EC50Tox (HFF cells): 30000 (5000) nM
pEC50 (P. falciparum [1]): 4.35

CCC[C@H](N)C(=O)N[C@H](/C=C/S(=O)(=O)c1ccccc1)CCc1ccccc1 [JCP-410]
PK properties [2]: poor
effect in vivo [3]: no effect

C[C@H](N)C(=O)N[C@@H](Cc1ccc(I)cc1)C(=O)C=[N+]=[N-] [Ala-4(I)Phe-DMK]
sensitivity at trophozoite stage relative to other stages (P. falciparum [4]): 10 times
inhibition of FPs (ABP labeling) (FPs (FP2/3)): but not FPs or DPAP3
block of DPAP1 labeling by ABP (DPAP1 [5]; lysates, 30 min with 10 µM inhibitor then 1h FY01): efficiently blocked labeling
selectivity towards DPAP1 over DPAP3 and the FPs (DPAP1 [5]; other papain fold cysteine proteases of P. falciparum): at least 1000 fold
ability to inhibit DPAP1 after incubation in mouse serum [6]: lost virtually all of their activity
concentration inducing schizont arrest and a FV defect (P. falciparum [7]): ≥ 1 µM
inhibition of DPAP3 (ABP labeling) (DPAP3): but not FPs or DPAP3
pEC50 (P. falciparum [1]): 8.55
pIC50 (DPAP1 [8]; read-out: IC50DPAP1,1h, 1h, lysates): 8.19
pIC50 (DPAP1 [8]; read-out: IC50DPAP1,2h, 2h treatment of parasite lysates): 8.70
second order rate constant of inhibition (ki) (DPAP1 [8]; trophozoite lysates incubated with inhibitor 0.1–2h): 35000 ± 3000 M⁻¹ s⁻¹
pharmacokinetic (PK) properties [9]: very poor

CCCCC(C(=O)COc1c(F)c(F)cc(F)c1F)n1cc(C2(N)CCN(C(C)=O)CC2)nn1 (stereo not shown) [ML4163]
EC50Tox (HFF cells): > 100000 nM
pEC50 (P. falciparum [1]): < 4.00

CCCCC(C(=O)COC(=O)c1c(C)cccc1C)n1cc(C2(N)CCCCC2)nn1 (stereo not shown) [ML4091]
EC50Tox (HFF cells): 12000 (3000) nM
pEC50 (P. falciparum [1]): 5.22
